Laboratory results taken from EPA's CvTdb concentration-time database.

Assays:
Rat [1] = assay: concentration in liver after dosing; conditions: 3 h; dosed: Potassium Perfluorobutane Sulfonate; 20 mg/kg; oral; Female; Harlan Sprague Dawley
Rat [2] = assay: concentration in liver after dosing; conditions: 1 h; dosed: Potassium Perfluorobutane Sulfonate; 20 mg/kg; oral; Female; Harlan Sprague Dawley
Rat [3] = assay: concentration in kidney after dosing; conditions: 12 h; dosed: Potassium Perfluorobutane Sulfonate; 20 mg/kg; oral; Male; Harlan Sprague Dawley
Rat [4] = assay: concentration in plasma after dosing; conditions: 0.5 h; dosed: Potassium Perfluorobutane Sulfonate; 4 mg/kg; iv; Male; F344
Rat [5] = assay: concentration in plasma after dosing; conditions: 1.5 h; dosed: Potassium Perfluorobutane Sulfonate; 4 mg/kg; iv; Male; F344
Rat [6] = assay: concentration in plasma after dosing; conditions: dosed: Potassium Perfluorobutane Sulfonate, 4 mg/kg, oral, Male, Harlan Sprague Dawley
Rat [7] = assay: concentration in liver after dosing; conditions: 12 h; dosed: Fluorotelomer alcohol 8+2; 80 mg/kg; oral; Female; Harlan Sprague Dawley
Rat [8] = assay: concentration in brain after dosing; conditions: 24 h; dosed: Perfluorooctanoic acid; 12 mg/kg; oral; Male; Harlan Sprague Dawley
Rat [9] = assay: concentration in liver after dosing; conditions: 3 h; dosed: Fluorotelomer alcohol 8+2; 80 mg/kg; oral; Female; Harlan Sprague Dawley
Rat [10] = assay: concentration in liver after dosing; conditions: 3 h; dosed: Perfluorooctanoic acid; 80 mg/kg; oral; Female; Harlan Sprague Dawley
Rat [11] = assay: concentration in plasma after dosing; conditions: 192 h; dosed: 678-39-7; 12 mg/kg; iv; Male; F344
Rat [12] = assay: concentration in kidney after dosing; conditions: 6 h; dosed: Perfluorooctanoic acid; 80 mg/kg; oral; Female; Harlan Sprague Dawley
Rat [13] = assay: concentration in kidney after dosing; conditions: 1 h; dosed: Fluorotelomer alcohol 8+2; 80 mg/kg; oral; Female; Harlan Sprague Dawley
Rat [14] = assay: concentration in kidney after dosing; conditions: 24 h; dosed: Perfluorooctanoic acid; 12 mg/kg; oral; Male; Harlan Sprague Dawley
Rat [15] = assay: concentration in kidney after dosing; conditions: 1 h; dosed: Fluorotelomer alcohol 8+2; 24 mg/kg; oral; Male; Harlan Sprague Dawley
Rat [16] = assay: concentration in plasma after dosing; conditions: 192 h; dosed: 678-39-7; 12 mg/kg; iv; Male; F344; remark: listed apart in the source
Rat [17] = assay: concentration in kidney after dosing; conditions: 1 h; dosed: Fluorotelomer alcohol 8+2; 80 mg/kg; oral; Female; Harlan Sprague Dawley; remark: listed apart in the source
Rat [18] = assay: concentration in plasma after dosing; conditions: 0.25 h; dosed: 2-Hydroxy-4-methoxybenzophenone; 500 mg/kg; oral; Female; F344
Rat [19] = assay: concentration in plasma after dosing; conditions: 0.25 h; dosed: 2-Hydroxy-4-methoxybenzophenone; 500 mg/kg; oral; Male; F344
Mouse [20] = assay: concentration in plasma after dosing; conditions: 10 min; dosed: 2-Hydroxy-4-methoxybenzophenone; 250 mg/kg; oral; Female; B6C3F1
Mouse [21] = assay: concentration in plasma after dosing; conditions: 2 h; dosed: 2-Hydroxy-4-methoxybenzophenone; 500 mg/kg; oral; Male; B6C3F1
Mouse [22] = assay: concentration in plasma after dosing; conditions: 3 h; dosed: 2-Hydroxy-4-methoxybenzophenone; 250 mg/kg; oral; Male; B6C3F1
Rat [23] = assay: concentration in plasma after dosing; conditions: dosed: 2-Hydroxy-4-methoxybenzophenone, 8 mg/kg, iv, Female, F344
human = assay: concentration in urine after dosing; negative times count back from the end of exposure; conditions: dosed: methanol, inhalation, duration: 8 hr
Outline: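 Concentration-versus-time or amount-versus-time points were compiled from published in vivo toxicokinetic studies and from two structured collections. The studies were found by PubMed searching, classifier screening and manual review. Points were mostly digitised from plot screenshots with WebPlotDigitizer, otherwise copied from tables, and kept in the reported units. Dose, route, subject details and medium were curated by hand from each paper, and sampling and analytical methods follow each source and were often unreported.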

Rat [24] = assay: concentration in plasma after dosing; conditions: dosed: Nitrite, 20 mg/kg, iv, Male, F344
Rat [25] = assay: concentration in plasma after dosing; conditions: dosed: Nitrite, 80 mg/kg, oral, Female, F344

O=S(=O)([O-])C(F)(F)C(F)(F)C(F)(F)C(F)(F)F.[K+] [Potassium Perfluorobutane Sulfonate]
Conditions | concentration in kidney [ng/g] | concentration in liver [ng/g] | concentration in plasma [ng/mL]
Rat [1] | – | 5050 | –
Rat [2] | – | 27800 | –
Rat [3] | 3890 | – | –
Rat [4] | – | – | 12500
Rat [5] | – | – | 11400

Rat [6]
Conditions | concentration in plasma [ng/mL]
0.5 h | 7030
9 h | 5080

O=C(O)C(F)(F)C(F)(F)C(F)(F)C(F)(F)C(F)(F)C(F)(F)C(F)(F)F [Perfluorooctanoic acid]
Conditions | concentration in brain [ng/g] | concentration in kidney [ng/g] | concentration in liver [ng/g] | concentration in plasma [ng/mL]
Rat [7] | – | – | 487 | –
Rat [8] | 1290 | – | – | –
Rat [9] | – | – | 2300 | –
Rat [10] | – | – | 32900 | –
Rat [11] | – | – | – | 310
Rat [12] | – | 178000 | – | –
Rat [13] | – | 353 | – | –
Rat [14] | – | 28700 | – | –
Rat [15] | – | 175 | – | –
Rat [16] | – | – | – | 307
Rat [17] | – | 568 | – | –

COc1ccc(C(=O)c2ccccc2)c(O)c1 [2-Hydroxy-4-methoxybenzophenone]
Conditions | concentration in plasma [ng/mL]
Mouse [20] | 117
Mouse [21] | 90.1
Mouse [22] | 37.2
Rat [18] | 1730
Rat [19] | 902

Rat [23]
Conditions | concentration in plasma [ng/mL]
0.25 h | 120
4 h | 75.6

CO [methanol]
human
Conditions | concentration in urine [ng/mL]
0 h, 78 ppm | 3490
0 h, 158 ppm | 6700
0 h, 231 ppm | 9600
1.997 h, 300 mg/m^3, male | 7640
2 h, 78 ppm | 2290
2 h, 158 ppm | 5240
2 h, 231 ppm | 7600
2.005 h, 205 mg/m^3, male | 5340
2.035 h, 102 mg/m^3, male | 2420
3.995 h, 300 mg/m^3, male | 4350
4 h, 78 ppm | 1770
4 h, 102 mg/m^3, male | 1630
4 h, 158 ppm | 2690
4 h, 231 ppm | 4360
4.036 h, 205 mg/m^3, male | 2760
5.995 h, 102 mg/m^3, male | 1360
6 h, 78 ppm | 1470
6 h, 158 ppm | 1830
6 h, 231 ppm | 2400
6.026 h, 205 mg/m^3, male | 1810
6.031 h, 300 mg/m^3, male | 2430
10.88 h, 205 mg/m^3, male | 1280
10.91 h, 102 mg/m^3, male | 1090
10.94 h, 300 mg/m^3, male | 1480
11 h, 78 ppm | 1140
11 h, 158 ppm | 1360
11 h, 231 ppm | 1660
15.5 h, 231 ppm | 1030
15.71 h, 205 mg/m^3, male | 1140
53 s, 300 mg/m^3, male | 9620
65 s, 205 mg/m^3, male | 6690
67 s, 102 mg/m^3, male | 3420

human, during exposure
Conditions | concentration in urine [ng/mL]
-8 h, 78 ppm | 572
-8 h, 158 ppm | 1030
-8 h, 231 ppm | 1340
-7.859 h, 300 mg/m^3, male | 802
-7.832 h, 102 mg/m^3, male | 802
-7.832 h, 205 mg/m^3, male | 802
-6.075 h, 300 mg/m^3, male | 4350
-6 h, 78 ppm | 1750
-6 h, 158 ppm | 3090
-6 h, 231 ppm | 4340
-5.977 h, 205 mg/m^3, male | 3090
-5.962 h, 102 mg/m^3, male | 1700
-4.073 h, 205 mg/m^3, male | 4890
-4.031 h, 300 mg/m^3, male | 6790
-4 h, 78 ppm | 2390
-4 h, 158 ppm | 4820
-4 h, 231 ppm | 6830
-3.984 h, 102 mg/m^3, male | 2500
-2.068 h, 205 mg/m^3, male | 5830
-2 h, 78 ppm | 3090
-2 h, 158 ppm | 5920
-2 h, 231 ppm | 8400
-1.993 h, 300 mg/m^3, male | 8430
-1.981 h, 102 mg/m^3, male | 3130

O=N[O-] [Nitrite]
concentration in plasma [ng/mL]
Conditions | 0.75 h | 2 min | 5 min | 8 h
Rat [24] | 4400 | 9000 | – | –
Rat [25] | – | – | 6900 | 1800
